The source of these data is ChEMBL document CHEMBL1136729, “Synthesis of 3'- and 5'-nitrooxy pyrimidine nucleoside nitrate esters: "nitric oxide donor" agents for evaluation as anticancer and antiviral agents” (J Med Chem, 2003).

The CC50 is the concentration at which the toxic effect on the cells reaches its halfway point. Usually IC50 stands for the concentration that gives 50% inhibition.

Assay [1] relates to KBALB cell line. Briefly: In vitro cell cytotoxicity against KBALB cell line (transformed fibroblast sarcoma cell line). The assay is classed as functional. The following applies: Mus musculus. A digest of the protocol: (§1)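 MTT assay. KBALB, KBALB-STK, 143B and 143B-LTK cells were grown in DMEM with 10% FBS; EMT-6 cells in Waymouth medium with 12.5% FBS. Cells were seeded at 8 × 10² per well and grown 24 h. Compound in DMEM was added for 3 days at 37 °C in 5% CO2, followed by MTT for 4 h, DMSO solubilisation and blank-corrected A540. CC50 is the concentration cutting A540 to 50% of control, mean of n = 6.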

The subject of assay [2] is Human respirovirus 3. Briefly: Antiviral activity against parainfluenza-3 virus. The assay is classed as functional, organism-based.
Assay [3] in a line: Compound was tested for in vitro nitric oxide release in the presence of 18 mM L-cysteine at 1 h. The assay is classed as functional. A digest of the protocol:
(§2)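 Compound (2 mM stock in 0.1 M phosphate buffer pH 7.4) was mixed 1:1 with freshly made 36 mM L-cysteine in the same buffer and incubated at 37 °C for 1 or 16 h without air. The mixture was exposed to air for 10 min, then Griess reagent was added. A540 was read after 10 min. Nitrite was calculated from a 0–60 μM sodium nitrite standard curve, n = 3.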

Assay [4] deals with Sindbis virus. Briefly: Antiviral activity against sindbus virus. The assay is classed as functional, organism-based.
Assay [5] concerns Respiratory syncytial virus. Briefly: Antiviral activity against respiratory syncytial virus in Hela cell cultures. The assay is classed as functional, organism-based. The following applies: human respiratory syncytial virus.
Assay [6] relates to Mammalian orthoreovirus 1. Briefly: Antiviral activity against reovirus-1. The assay is classed as functional, organism-based.
Assay [7] relates to KBALB-STK. Description: In vitro cell cytotoxicity against KBALB-STK cell lines expressed in HSV-1 TK. The assay is classed as functional. The note with it: Mus musculus. The essentials:
as §1

The species entered for assay [8] is Rattus norvegicus. Briefly: Compound was tested for in vitro nitric oxide release in the presence of rat serum at 1 h. The assay is classed as functional. The essentials: (§3)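 Compound (1 × 10⁻² M stock) was mixed 1:9 with filtered rat serum. It was incubated at 37 °C for 1 or 16 h with 0.2 U/mL Aspergillus nitrate reductase, 50 mM HEPES, 5 μM FAD and 0.1 mM NADPH. Leftover NADPH was removed with lactate dehydrogenase plus pyruvate over 10 min. Griess reagent was added and A540 read after 10 min at 25 °C. % NO release came from a nitrite standard curve, n = 3.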

Assay [9] has as its system Coxsackievirus B4. Briefly: Antiviral activity against coxsackie B4 virus. The assay is classed as functional, organism-based. The note with it: Enterovirus B.
For assay [10], the system named is Punta Toro virus. Description: (§4) Antiviral activity against Punta toro virus in vero cell cultures. The assay is classed as functional, organism-based.
Assay [11] is described as follows: Compound was tested for in vitro nitric oxide release in the presence of 18 mM L-cysteine at 16 h. The assay is classed as functional. A digest of the protocol: as §2
The species entered for assay [12] is Rattus norvegicus. Description: Compound was tested for in vitro nitric oxide release in the presence of rat serum at 16 h. The assay is classed as functional. A digest of the protocol:
as §3

In assay [13] the test system is 143B. Briefly: In vitro cell cytotoxicity against 143B-LTK cell lines expressed in HSV-1 TK. The assay is classed as functional. The following applies: Homo sapiens. A digest of the protocol: as §1
For assay [14], the system named is Vaccinia virus. Briefly: Inhibitory activity against vaccinia virus. The assay is classed as functional, organism-based. The following applies: Orthopoxvirus vaccinia.
The test system of assay [15] is 143B. Description: In vitro cell cytotoxicity against 143-B cell lines (Human osteosarcoma cell line). The assay is classed as functional. The essentials: as §1
Assay [16] has as its system Human alphaherpesvirus 1. Description: (§5) Inhibitory activity against herpes simplex virus […]. The assay is classed as functional, organism-based.
The subject of assay [17] is Human alphaherpesvirus 2. The description is as §5. The assay is classed as functional, organism-based.
The test system of assay [18] is Monkey. The assay is described as §4. The note with it: Cercopithecidae. The assay is classed as functional, organism-based, Chlorocebus sabaeus.
Assay [19] has as its system EMT6. Briefly: (§6) In vitro cell cytotoxicity against EMT-6 cell lines. The assay is classed as functional. The following applies: Mus musculus. A digest of the protocol:
as §1

Assay [20] can be described thus: Compound was tested for in vitro nitric oxide release in the presence of 18 mM L-cysteine at 16h. The assay is classed as functional. The essentials:
as §2

The nature of assay [21]: as §6. The note with it: Mus musculus, EMT6. The assay is classed as functional. A digest of the protocol: as §1
Assay [22] has as its system Human alphaherpesvirus 2. Description: Inhibitory activity against HSV-2. The assay is classed as functional, organism-based.
For assay [23], the system named is Human alphaherpesvirus 1. Description: Inhibitory activity against HSV-1. The assay is classed as functional, organism-based.

≈ marks a conversion by molar mass, not a printed value.

For the compound `Cc1cn([C@H]2C[C@H](O[N+](=O)[O-])[C@@H](CO)O2)c(=O)[nH]c1=O`, the CC50 was determined as 1000 µM in assay [1] and 7000 µM in [7]. Further, the IC50 in assay [2], in assay [4], in assay [5], in assay [6], in assay [9] and in assay [10] was over 80 µg/mL in each case. Also, the NO release came out at 4.9% in assay [3], 7.4% in assay [8], 53.6% in [11] and 7.4% in [12].

For the compound `O=c1[nH]c(=O)n([C@H]2C[C@H](O[N+](=O)[O-])[C@@H](CO)O2)cc1I`, the 50% cytotoxic concentration (CC50) was 410 µM in assay [13]; 240 µM in assay [1]; 580 µM in assay [15]; 23 µM in [19]; 260 µM in [7]. In addition, the IC50 in assay [2] is over 80 µg/mL; in assay [14], 48 µg/mL (≈ 120 µM); in assay [4] it was over 80 µg/mL; in [16], 48 µg/mL (≈ 120 µM); in [17] it was 48 µg/mL (≈ 120 µM); in assay [18] it was over 80 µg/mL. Moreover, the IC50 in assay [5], in [6] and in [9] was over 80 µg/mL throughout. Further, the NO release in assay [3] came out at 3.9%; in assay [8], 12.3%; in [11] it was 37.6%; in assay [12] it was 13.2%.

As for `O=c1[nH]c(=O)n([C@H]2C[C@H](O)[C@@H](CO)O2)cc1F` [FLOXURIDINE], the CC50 was 100 µM in assay [13] and 90 µM in assay [15].

`Nc1nc(=O)n([C@H]2C[C@H](O[N+](=O)[O-])[C@@H](CO)O2)cc1I`: the CC50 in assay [13] came out at 200 µM; in assay [1], 1000 µM; in assay [15], 200 µM; in assay [19], 340 µM; in assay [7], 250 µM. Moreover, the NO release in [3] was 4%; in assay [8], 12.5%; in assay [11], 47.2%; in assay [12] it was 17.6%.

Take `Cc1cn([C@H]2C[C@H](O)[C@@H](CO[N+](=O)[O-])O2)c(=O)[nH]c1=O`: the NO release is 5% in assay [3], 3.6% in assay [8], 59.8% in assay [20] and 4.8% in assay [12]. In assay [7], this compound displayed a CC50 of 300 µM.

As to `Cc1cn([C@H]2C[C@H](O[N+](=O)[O-])[C@@H](CO)O2)c(=O)nc1N`, the midpoint of cytotoxicity in [13], the CC50, lay at 1000 µM. The NO release in assay [3] came to 3.8%; in assay [8], 47.1%; in assay [11], 50.3%; in assay [12], 59.5%.

With `O=c1[nH]c(=O)n([C@H]2C[C@H](O)[C@@H](CO)O2)cc1I` [IDOXURIDINE], the CC50 in assay [13] was determined as 7400 µM; in [1] it was 97 µM; in assay [15], 7000 µM; in [21] it was 380 µM; in assay [7] it was 10 µM.

Compound `Nc1ccn([C@H]2C[C@H](O[N+](=O)[O-])[C@@H](CO)O2)c(=O)n1` came in with a CC50 in assay [13] of 200 µM. The NO release was found to be 1.5% in assay [3], 18.8% in assay [8], 17.1% in [11] and 20.2% in assay [12].

Regarding `O=c1[nH]c(=O)n([C@H]2C[C@H](O)[C@@H](CO[N+](=O)[O-])O2)cc1I`, the cytotoxic concentration (CC50) in assay [13] is 21 µM; in assay [1], 340 µM; in assay [15], 340 µM; in assay [7] it was 250 µM. In addition, the NO release in assay [3] amounted to 3.7%; in assay [8] it was 3.9%; in assay [11] it was 36.4%; in assay [12], 4.7%.

As for `O=c1ccn([C@H]2C[C@H](O[N+](=O)[O-])[C@@H](CO)O2)c(=O)[nH]1`, in assay [13], the 50% cytotoxic concentration (CC50) came to 850 µM. Also, the IC50 in assay [2], in [4], in assay [18], in assay [5], in [6] and in assay [9] was over 80 µg/mL each time. In addition, the NO release was 4.9% in [3], 7.7% in [8] and 9% in assay [12].

As to `O=c1[nH]c(=O)n([C@H]2C[C@H](O[N+](=O)[O-])[C@@H](CO)O2)cc1F`, the CC50 in assay [13] amounted to 74 µM; in assay [1], 8 µM; in assay [15] it was 2.4 µM; in assay [21], 6.2 µM; in [7] it was 3.5 µM. Besides, the IC50 in assay [2], in assay [4], in assay [5], in [6], in [9] and in assay [10] was over 80 µg/mL each time. For the same compound, the NO release in [3] is 0%; in assay [8] it was 4%; in assay [11], 3.8%; in [12], 6.6%.

With `O=[N+]([O-])O[C@H]1CO[C@H]2[C@@H]1OC[C@H]2O[N+](=O)[O-]` [ISOSORBIDE DINITRATE], the CC50 is 700 µM in assay [13], 970 µM in assay [1], 600 µM in [15] and 650 µM in assay [7]. Besides, the NO release worked out at 3.5% in assay [3], 1.9% in assay [8], 24% in assay [11] and 2.6% in assay [12].

The compound `O=c1ccn([C@H]2C[C@H](O)[C@@H](CO[N+](=O)[O-])O2)c(=O)[nH]1` had a CC50 in assay [1] of 1000 µM. In addition, the NO release in assay [3] worked out at 5.4%; in assay [8] it was 2.9%; in [11], 59.9%; in [12], 4.4%.

Regarding `Cc1cn([C@H]2C[C@H](O)[C@@H](CO)O2)c(=O)[nH]c1=O` [DOXRIBTIMINE], the CC50 came to 95 µM in [1], 130 µM in assay [21] and 100 µM in assay [7].

As to `O=c1[nH]c(=O)n([C@H]2C[C@H](O)[C@@H](CO)O2)cc1/C=C/I`, the IC50 amounted to 2.3 µg/mL (≈ 6.05 µM) in assay [14], 80 µg/mL (≈ 210 µM) in [22] and 0.0051 µg/mL (≈ 0.0134 µM) in assay [23].
